Assay results taken from paper PMC9122039 (Chembiochem : a European journal of chemical biology, 2022).
Where a SMILES comes first, the peptide text is derived from it. The star is where a group is joined. Cbz = O=C(OCc1ccccc1)*

Experiments:
Assay type in all cases: cell-based
[1] = test system: proteasome in HEK-293T cells; assay: Flow cytometry with probe 3; conditions: modulator 1 h, then 3 for 1 h, rinsed with PBS
Procedure, shortened: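 HEK-293T cells get the test compound (stimulator or inhibitor) for 1 h. The BODIPY-epoxomicin probe is then added and incubated another hour. Cells are pelleted and rinsed with PBS to remove unreacted probe. Probe fluorescence is measured by flow cytometry against DMSO-treated samples.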

[2] = test system: proteasome in HEK-293T cells; assay: Confocal microscopy with probe 3; conditions: modulator 25 μM 1 h, then 3 at 500 nM 1 h, PBS wash
Procedure, shortened: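 HEK-293T cells on poly-D-lysine-coated glass coverslip chambers; test compound (proteasome stimulator or inhibitor) at 25 μM for 1 h, then BODIPY-epoxomicin probe at 500 nM for another hour. PBS wash removes extracellular or unbound probe. Controls: DMSO plus probe (basal activity) and DMSO without probe. Imaged by confocal in bright field and BodipyFL green channel, with overlay.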

[3] = test system: proteasome (β2 and β5 subunits) in HEK-293T cells; conditions: then 3 at 500 nM 1 h; for change of proteasome activity: modulator 5 μM 1 h; for increase of proteasome labeling over DMSO treated samples: modulator 25 μM 1 h; for effect of inhibitor on labeling by 3: inhibitor at two concentrations 1 h
Procedure, shortened: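 HEK-293T cells pre-treated 1 h with the test compound (stimulators and inhibitors, each at two concentrations) or DMSO. BODIPY-epoxomicin probe then added at 500 nM for 1 h (2 h total). Proteasome bound by the probe is resolved by SDS-PAGE and in-gel fluorescence is scanned. β2 and β5 band signals are quantified and normalised to DMSO; error bars are standard deviation.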

Molecule | change of fluorescent signal of 3 over DMSO treated samples (flow cytometry) [1] | change of intracellular fluorescent signal of 3 (confocal microscopy) [2] | change of proteasome activity [3] | increase of proteasome labeling over DMSO treated samples [3] | effect of inhibitor on labeling by 3 [3]
Clc1ccc(COC(Cn2ccnc2)c2ccc(Cl)cc2Cl)c(Cl)c1 (stereo not drawn) [MO, Miconazole] | increase | remarkable increase in fluorescent signal | significant increase in activity | at least 40% | –
CCCCC/C=C\C/C=C\C/C=C\C/C=C\CCCC(=O)Nc1ccc(O)cc1 [AM-404] | – | – | – | at least 40% | –
CN1CCN(CCCN2c3ccccc3Sc3ccc(C(F)(F)F)cc32)CC1 [TFP, trifluoperazine] | increase | – | significant increase in activity | at least 40% | –
epoxomicin | – | – | – | – | prevented the binding of (3)
CC(C)C[C@@H](C=O)NC(=O)[C@H](CC(C)C)NC(=O)[C@H](CC(C)C)NC(=O)OCc1ccccc1 [MG-132] (Cbz-Leu-Leu-Leu-aldehyde) | decrease | significantly decreased the signal | – | – | prevented the binding of (3)
